Results taken from ChEMBL document CHEMBL4138242, “Synthesis and antibacterial evaluation of novel cationic chalcone derivatives possessing broad spectrum antibacterial activity” (Eur J Med Chem, 2018).
Calls of active or inactive are those of the source. The calls are words filed in the database; no cut-off is given here.

Legend:
Staphylococcus aureus [1] = experiment: Antibacterial activity against methicillin-resistant Staphylococcus aureus clinical isolate 1208143 after 16 to 20 hrs by broth microdilution method; assay type: functional
How it was run: (§1)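 CLSI broth microdilution in Mueller-Hinton broth. A 4-6 h culture was diluted to about 10⁶ CFU/mL and mixed 1:1 with compound dilutions prepared at 256 to 0.5 µg/mL from aqueous stocks. Plates were incubated at 37 °C for 16-20 h and read visually for MIC. Each concentration was run in duplicate, and the experiment was repeated at least twice. Vancomycin and meropenem were comparators.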

Staphylococcus aureus [2] = experiment: Bactericidal activity against methicillin-resistant Staphylococcus aureus in presence of 50% sheep blood after 20 to 24 hrs; assay type: functional; conditions: read-out: MBC99.9
How it was run: (§2)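 MRSA at 10⁵ CFU/mL in 50% MHB plus 50% sheep serum, plasma or defibrinated blood; serum and plasma were obtained by centrifugation at 3,500 rpm for 10 min. Aqueous dilutions prepared at 512-4 µg/mL were added 1:3 to the suspension and incubated for 20-24 h at 37 °C. Well contents (20 µL) were plated on MHA for 20-24 h, and MBC was the concentration giving no colonies.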

Staphylococcus aureus [3] = experiment: Antibacterial activity against methicillin-resistant Staphylococcus aureus clinical isolate 0906202 after 16 to 20 hrs by broth microdilution method; assay type: functional; how it was run: as §1
Staphylococcus aureus [4] = experiment: Ratio of MBC99.9 for methicillin-resistant Staphylococcus aureus in presence of 50% sheep serum to MBC99.9 for methicillin-resistant Staphylococcus aureus ATCC 29213 in presence of 50% sheep plasma; assay type: functional; how it was run: as §2
Staphylococcus aureus [5] = experiment: Antibacterial activity against methicillin-resistant Staphylococcus aureus clinical isolate 1105183 cono7 after 16 to 20 hrs by broth microdilution method; assay type: functional; how it was run: as §1
Escherichia coli [6] = experiment: Antibacterial activity against Escherichia coli ATCC 25922 after 16 to 20 hrs by broth microdilution method; assay type: functional
How it was run: (§3)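 Broth microdilution per CLSI. Bacteria grown 4-6 h (about 10⁸ CFU/mL), then diluted to about 10⁶ CFU/mL. Medium: Mueller-Hinton broth, except Luria-Bertani broth for E. coli. Compounds in sterile water, twofold series 256-0.5 µg/mL, mixed 1:1 with inoculum, 37 °C for 16-20 h. MIC is the lowest concentration without visible growth. Duplicate wells; experiment repeated at least twice.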

Escherichia coli [7] = experiment: Bactericidal activity against Escherichia coli ATCC 25922 at 6 to 8 times MIC after 6 hrs by time-kill assay; assay type: functional, organism-based
How it was run: (§4)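 Overnight cultures diluted 1:10,000 in MHB and grown at 37 °C, 225 rpm, for 2 h (early exponential) or 5 h (late exponential). Cells exposed to compound at 6× or 8× MIC in tubes at 37 °C, 225 rpm. At intervals, aliquots were spun, resuspended in PBS, tenfold diluted, plated on MHA overnight at 37 °C and counted as CFU/mL. Biological replicates.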

Staphylococcus aureus [8] = experiment: Antibacterial activity against methicillin-resistant Staphylococcus aureus clinical isolate 0831010 after 16 to 20 hrs by broth microdilution method; assay type: functional; how it was run: as §1
Staphylococcus aureus [9] = experiment: Antibacterial activity against methicillin-resistant Staphylococcus aureus clinical isolate 20130911034sau after 16 to 20 hrs by broth microdilution method; assay type: functional; how it was run: as §1
Escherichia coli [10] = experiment: Induction of inner membrane permeabilization in Escherichia coli ATCC 25922 at 10 to 20 ug/ml measured every 2 mins for 12 mins by propidium iodide staining-based fluorescence assay; assay type: functional, organism-based
How it was run: (§5)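 Mid-log cells (~10⁸ CFU/mL) were suspended in PBS (S. aureus) or HEPES/glucose/KCl (E. coli). They were preincubated with propidium iodide for 30 min (S. aureus) or 40 min (E. coli), and baseline fluorescence was read for 8 min. Compound was added to 20 µg/mL final, and fluorescence (ex 535/em 617 nm) was read every 2 min for 12 min.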

Staphylococcus aureus [11] = experiment: Antibacterial activity against Staphylococcus aureus ATCC 29213 after 16 to 20 hrs by broth microdilution method; assay type: functional; how it was run: as §3
Staphylococcus aureus [12] = experiment: Bactericidal activity against Staphylococcus aureus ATCC 29213 at 6 times MIC after 3 hrs by time-kill assay (reference value: 10^6.1 CFU/ml); assay type: functional; how it was run: as §4
Staphylococcus aureus [13] = experiment: Induction of cytoplasmic membrane depolarization in Staphylococcus aureus ATCC 29213 at 10 to 20 ug/ml measured every 2 mins for 12 mins by DiSC35 dye-based fluorescence assay; assay type: functional, organism-based
How it was run: (§6)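 Mid-log cells (~10⁸ CFU/mL) were suspended in PBS (S. aureus) or HEPES/glucose/KCl with EDTA (E. coli). They were preloaded with DiSC3(5) for 30 min (S. aureus) or 40 min (E. coli), and baseline fluorescence was read for 8 min. Compound was added to 20 µg/mL final, and fluorescence (ex 622/em 670 nm) was read every 2 min for 12 min. Water served as control.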

Escherichia coli [14] = experiment: Disruption of 72 hrs cultured Escherichia coli ATCC 25922 biofilm assessed as decrease in cell viability in biofilm after 24 hrs by crystal violet staining-based assay; assay type: functional, organism-based
[15] = Hemolytic activity in sheep RBC after 1 hr; assay type: ADME, cell-based, Ovis aries, Erythrocyte; conditions: sheep red blood cells (erythrocytes)
How it was run: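 Sheep red blood cells (150 µL suspension) mixed with 50 µL of compound dilutions (5120-10 µg/mL), 1 h at 37 °C, then centrifuged. Supernatant read at 540 nm. Percent hemolysis calculated relative to RBC-only control (0%) and 0.1% Triton X-100 (100%).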

HeLa [16] = experiment: Cytotoxicity against human HeLa cells at 2 to 4 times MIC after 24 hrs by calcein AM/propidium iodide staining-based fluorescence microscopic method; assay type: cell-based
How it was run: (§7)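 HeLa cells in DMEM with 10% FBS (37 °C, 5% CO₂), seeded in 12-well plates and left to adhere overnight. Treated 24 h with compound at 2× and 4× MIC; untreated and 0.1% Triton X-100 controls. Cells washed with PBS and imaged for morphology. For live/dead imaging, stained with 2 µM calcein AM and 4.5 µM PI for 15 min at 37 °C.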

Staphylococcus aureus [17] = experiment: Induction of inner membrane permeabilization in Staphylococcus aureus ATCC 29213 at 10 to 20 ug/ml measured every 2 mins for 12 mins by propidium iodide staining-based fluorescence assay; assay type: functional, organism-based; how it was run: as §5
Staphylococcus aureus [18] = experiment: Antibacterial activity against methicillin-resistant Staphylococcus aureus clinical isolate 1207007 after 16 to 20 hrs by broth microdilution method; assay type: functional; how it was run: as §1
Staphylococcus aureus [19] = experiment: Bactericidal activity against methicillin-resistant Staphylococcus aureus in presence of 50% sheep serum after 20 to 24 hrs; assay type: functional; conditions: read-out: MBC99.9; how it was run: as §2
Enterococcus faecalis = experiment: Antibacterial activity against Enterococcus faecalis ATCC 29212 after 16 to 20 hrs by broth microdilution method; assay type: functional; how it was run: as §3
HeLa [20] = experiment: Cytotoxicity against human HeLa cells assessed as effect on cell morphology at 2 to 4 times MIC after 24 hrs by electron scanning microscopic method; assay type: cell-based; how it was run: as §7
Salmonella enterica = experiment: Antibacterial activity against Salmonella enterica ATCC 13076 after 16 to 20 hrs by broth microdilution method; assay type: functional; how it was run: as §3
Staphylococcus aureus [21] = experiment: Antibacterial activity against methicillin-resistant Staphylococcus aureus clinical isolate 1-may after 16 to 20 hrs by broth microdilution method; assay type: functional; how it was run: as §1
Staphylococcus aureus [22] = experiment: Antibacterial activity against methicillin-resistant Staphylococcus aureus clinical isolate 1104060 after 16 to 20 hrs by broth microdilution method; assay type: functional; how it was run: as §1
Staphylococcus aureus [23] = experiment: Antibacterial activity against methicillin-resistant Staphylococcus aureus clinical isolate 20131012632sau after 16 to 20 hrs by broth microdilution method; assay type: functional; how it was run: as §1
Escherichia coli [24] = experiment: Induction of cytoplasmic membrane depolarization in Escherichia coli ATCC 25922 at 10 to 20 ug/ml measured every 2 mins for 12 mins by DiSC35 dye-based fluorescence assay; assay type: functional, organism-based; how it was run: as §6

## CCCCCCCC[N+](C)(C)CC(=O)Nc1ccc(C(=O)/C=C/c2ccccc2)cc1.[Cl-]
Staphylococcus aureus [1]
  MIC: 2 µg/mL
Staphylococcus aureus [2]
  MBC: 128 µg/mL
Staphylococcus aureus [3]
  MIC: 4 µg/mL
Staphylococcus aureus [4]
  Ratio: 2
Staphylococcus aureus [5]
  MIC: 1 µg/mL
Escherichia coli [6]
  MIC: 2 µg/mL
Escherichia coli [7]
  Activity: Active
Staphylococcus aureus [8]
  MIC: 1 µg/mL
Staphylococcus aureus [9]
  MIC: 0.5 µg/mL
Escherichia coli [10]
  Activity: Active
Staphylococcus aureus [11]
  MIC: 1 µg/mL
Staphylococcus aureus [12]
  Activity: 1 CFU/ml
Staphylococcus aureus [13]
  Activity: Active
Escherichia coli [14]
  Activity: Active
[15]
  HC50 at 1 h: 228 µg/mL
HeLa [16]
  Activity: Toxic
Staphylococcus aureus [17]
  Activity: Active
Staphylococcus aureus [18]
  MIC: 0.5 µg/mL
Staphylococcus aureus [19]
  MBC: 32 µg/mL
Enterococcus faecalis
  MIC: 1 µg/mL
HeLa [20]
  Activity: Non-Toxic
Salmonella enterica
  MIC: 4 µg/mL
Staphylococcus aureus [21]
  MIC: 1 µg/mL
Staphylococcus aureus [22]
  MIC: 8 µg/mL
Staphylococcus aureus [23]
  MIC: 4 µg/mL
Escherichia coli [24]
  Activity: Active
